Measured values collected from several papers.
Lines come from different studies, so protocols differ.
Read-out: cell growth or viability

`CCCCCCCCCCCCCCCC[N+](C)(C)C` has an IC50 of 6 µM (LLC-PK1; MTT).
`O=c1ccc2cc3ccoc3cc2o1` gave an IC50 of 28.3 µM (RD; WST-1; 48 h).
`Cc1cccc(-n2ncc(Cl)c(Cl)c2=O)c1` has an IC50 of 1.15 µM (NCI-H2122; resazurin; 96 h).
With `O=C(O)CCCc1ccc(N(CCCl)CCCl)cc1` the IC50 was > 50 µM (A2780; CCK-8; 48 h).
The IC50 of `c1ccc2c(c1)[I+]c1ccccc1-2` is reported as ~0.01 µM (Caco-2; trypan blue; 48 h).
`O=C(O)C(Cl)Cl` gave an IC50 of > 50 µM (LoVo; MTT; 72 h).
`O=c1c2ccccc2nc(S)n1-c1ccccc1` has a viability of 63% (LoVo; LDH; 200 µg/mL, 24 h).
The IC50 of `COc1c2c(cc3c1OCO3)[C@]13C=C[C@H](OC)C[C@@H]1[N@](C2)C[C@H]3OC(=O)c1ccoc1` is reported as > 10 µM (A2780; WST-1).
`N.N.[Cl][Pt][Cl]` gave a GI50 of 1.7 µg/mL (LoVo; ATP luminescence).
The IC50 of `COc1c2c(cc3c1OCO3)[C@]13C=C[C@H](OC)C[C@@H]1[N@](C2)C[C@H]3OC(=O)c1ccco1` is reported as > 10 µM (A2780; WST-1).
With `O=c1ccc2ccc3occc3c2o1` the IC50 was 12.9 µM (RD; WST-1; 48 h).
